# ADAM10 inh: inhibitors of human ADAM10; recombinant ADAM10, EDANS/DABCYL FRET peptide cleavage, 3 h; 0.62% of 370,000 active; O14672; inhibition, % at 7 µM;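 active means inhibition above a per-campaign cutoff equal to the mean of compounds falling between control-based bounds plus 3 SD, cut at about 20% in these data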
# Target sequence (O14672 214-748 limits assumed): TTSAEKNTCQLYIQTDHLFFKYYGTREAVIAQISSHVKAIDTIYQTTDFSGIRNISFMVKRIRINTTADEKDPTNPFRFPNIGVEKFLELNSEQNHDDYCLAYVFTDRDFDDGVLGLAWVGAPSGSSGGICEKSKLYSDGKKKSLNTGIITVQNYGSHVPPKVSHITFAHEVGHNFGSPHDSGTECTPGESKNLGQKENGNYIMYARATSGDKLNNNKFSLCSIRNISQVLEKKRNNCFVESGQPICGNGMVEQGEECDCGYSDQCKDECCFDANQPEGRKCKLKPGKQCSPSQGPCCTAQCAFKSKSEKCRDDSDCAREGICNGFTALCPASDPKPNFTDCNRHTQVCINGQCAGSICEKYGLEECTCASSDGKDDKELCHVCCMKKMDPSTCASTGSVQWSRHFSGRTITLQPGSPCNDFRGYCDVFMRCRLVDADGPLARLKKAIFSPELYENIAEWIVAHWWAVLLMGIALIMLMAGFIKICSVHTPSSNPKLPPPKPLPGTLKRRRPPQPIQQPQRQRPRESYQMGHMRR
# SENP1 inh: SENP1 (human) catalytic domain inhibition; AID 624204; inhibition, % at 10 µM; Q9P0U3; 0.21% of 360,000 active; recombinant SENP1 catalytic domain, CyPet-SUMO1-YPet FRET cleavage;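 active means inhibition at least 30% at 10 µM, raw YFP signal under a set limit, fluorescence ratio 0.5 to 1.5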
#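 Material – human SENP1 catalytic domain · Input – SENP1 enzyme, 20 pM final · Compound dosing – single concentration of 10 µM compound, 0.5% DMSO final · Timing – enzyme reaction for 50 min at room temperature, dark · Measured by – FRET fluorescence in CFP and YFP emission channels · Control set – no-enzyme wells low, DMSO-plus-enzyme wells high control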
# ADAM17 inh: inhibits human ADAM17. P78536. recombinant ADAM17, EDANS/DABCYL FRET peptide cleavage. inhibition, % at 6.95 µM. 0.83% of 370,000 active. AID 720648;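 active means inhibition above the mean of compounds lying between control limits plus 3 SD, set per campaign, cut at about 8.5% in these data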
# FAS TE block: blocks the thioesterase domain of human fatty acid synthase | P49327 | recombinant FAS-TE, OMFH fluorogenic substrate, fluorescence endpoint | inhibition, % at 15 µM | 0.67% of 360,000 active | AID 602261;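 active means compounds whose normalised, plate-corrected inhibition of enzyme fluorescence in the single-dose primary screen is 50% or more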
# FAS-TE conf: confirmation of human fatty acid synthase thioesterase inhibitors | shares compounds with FAS TE block | recombinant FAS-TE, OMFH fluorogenic substrate, fluorescence | inhibition, % at 15 µM | 45% of 2,300 active | AID 624325;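 active means compounds inhibiting the enzyme by at least 50% at 15 µM in any one of the replicates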
# Numbers stand for hits; - = inactive; . = not tested or not shown. Most compounds without a hit are left out; they make up all but 1.9% or so of the library.
SMILES,ADAM10 inh,SENP1 inh,ADAM17 inh,FAS TE block,FAS-TE conf
CC(NC(=O)c1ccc([N+](=O)[O-])cc1[N+](=O)[O-])c1ccc(-c2ccccc2)cc1 (configuration not stated),-,-,-,55.3,-
CCOC1=C2[C@H](c3ccccc3Cl)N(S(=O)(=O)c3ccc(C)cc3)C[C@H]2C(C#N)(C#N)C(C#N)(C#N)C1,-,-,-,76,-
CC(C)(C)SCCNC(=O)/C=C/c1ccc([N+](=O)[O-])cc1,-,-,-,-,.
CC(C)C[C@H]1COc2cccc(F)c2S(=O)(=O)N1Cc1cn(Cc2ccc(C(F)(F)F)cc2)nn1,-,.,-,.,.
O=C1c2ccc(Cl)cc2S(=O)(=O)c2cccc(C(=O)N3CCN(c4ncc(Br)cn4)CC3)c21,-,-,-,68,-
O=C(CN1C(=O)c2cccnc2Oc2ccc(Cl)cc21)NCCCc1ccccc1,-,-,-,55,-
CC1CCC(NC(=O)c2cccc(S(=O)(=O)N3CCN(c4ccccc4)CC3)c2)CC1 (configuration not stated),-,-,-,-,.
CN(C)N1C(N)=C(C#N)C(c2cccc3ccccc23)C2=C1CC(c1ccccc1)CC2=O (configuration not stated),-,-,-,64.9,-
CC(C)(C)c1ccc(OCCSc2nc3ccccc3n2CC(=O)O)cc1,-,-,-,77.7,86.9
N#Cc1cccc(NC(=O)OCCN2C(=O)CCC23CCC(c2ccc(Cl)cc2)CC3)c1 (configuration not stated),-,.,-,.,.
COc1ccc(S(=O)(=O)N(C)C[C@@H]2OCCCC[C@@H](C)Oc3ccc(NS(=O)(=O)c4cccs4)cc3C(=O)N([C@H](C)CO)C[C@@H]2C)cc1,-,-,-,67,-
COc1cc2c(cc1NC(=O)Nc1ccc(C)cc1)oc1ccccc12,-,-,-,-,.
Cc1ccc(S(=O)(=O)N(C)C[C@@H]2Oc3ccc(NC(=O)Nc4cccc5ccccc45)cc3C(=O)N([C@H](C)CO)C[C@H]2C)cc1,-,-,-,67,-
COc1ccccc1N1CN(S(=O)(=O)c2ccc(C)cc2)c2nc3ccccc3nc21,-,-,-,57.4,-
COc1ccc(CCNc2oc(COc3ccccc3F)nc2C#N)cc1OC,-,-,-,-,.
COc1ccc(OC)c(-c2nc3cc4ccccc4cc3nc2-c2ccccc2)c1,-,-,-,52.8,-
Cc1ccccc1N(CC(=O)NCc1ccc2c(c1)OCO2)C(=O)C1CSC(=O)C1 (configuration not stated),-,-,-,69,67
N#Cc1cccnc1N1CCN(C(=O)c2cccc3c2C(=O)c2ccc(-c4ccc(Cl)c(C(F)(F)F)c4)cc2S3(=O)=O)CC1,.,-,.,80,-
COc1ccc(C(C(=O)N(C)C2CCCC2)N(Cc2ccc(F)cc2)C(=O)c2csc(N3CCOCC3)n2)cc1OC (configuration not stated),-,.,-,.,.
O=S(=O)(c1ccc(-c2csc(-c3cccnc3)n2)cc1)N1CCCCC1,-,-,-,77,83
O=C(COC(=O)c1cc([N+](=O)[O-])ccc1N1CCOCC1)Nc1c(Cl)cccc1Cl,-,-,-,67,75
COC[C@@H](OC(C)=O)[C@H]1OCc2ccccc2[C@@H]1/C=C/c1ccccc1,-,.,-,.,.
O=C(Nc1ccc2c(c1)Cc1cc([N+](=O)[O-])ccc1-2)C(F)(F)F,-,-,-,-,.
Cc1ccc(S(=O)(=O)Nc2cccc(-c3ccc(N4CCCCCC4)nn3)c2)c(C)c1,-,-,-,58.9,60.1
Cc1c([N+](=O)[O-])cc(C(=O)Nc2ccc(Cc3ccncc3)cc2)cc1[N+](=O)[O-],-,-,-,63,51
SMILES,ADAM10 inh,SENP1 inh,ADAM17 inh,FAS TE block,FAS-TE conf
O=C(/C=C/c1cccc([N+](=O)[O-])c1)N1CCN(c2ccc(F)cc2)CC1,-,-,-,80,81
COc1cccc(CNC(=O)c2cccc(S(=O)(=O)N3CCN(c4ccc(F)cc4)CC3)c2)c1,-,-,-,-,.
Cn1c(SCC(=O)Nc2ncc(C(F)(F)F)cc2Cl)nnc1-c1ccc(Cl)cc1,-,-,-,80.8,90.2
C[C@@H]1OC(C2CCCCC2)N(C)[C@H]2C[C@H]3c4[nH]c5cccc(-c6cccc(F)c6)c5c4CCN3C(=O)[C@@H]12 (some centres not stated),-,.,-,.,.
COc1ccc(-c2cc(C(=O)Nc3cc(S(=O)(=O)N4CCOCC4)ccc3N3CCOCC3)c3ccccc3n2)cc1,-,-,-,82,-
Cc1cc2cc(CN(Cc3cccs3)C(c3nnnn3C(C)(C)C)C(C)C)c3nnnn3c2cc1C (configuration not stated),-,-,-,52,-
COC(=O)[C@]12C[C@H](CC(=O)NCc3ccc(OC)c(OC)c3)C(=O)N(CCC3=CCCCC3)C1=C[C@H](C1CCCC1)O[C@@H]2C,-,.,-,.,.
CCOc1cc(C(c2c(C)[nH][nH]c2=O)c2c(C)[nH][nH]c2=O)ccc1OCc1ccc([N+](=O)[O-])cc1,-,-,-,-,.
COc1ccc(C(=O)OCC(=O)NCc2ccc3c(c2)OCO3)cc1[N+](=O)[O-],-,-,-,50.5,-
O=c1c2ccccc2c(C=Nc2ccc(S(=O)(=O)N3CCCCC3)cc2)c(O)n1-c1ccc(Cl)cn1,-,-,-,61,-
c1ccc(C2c3c(ccc4ccccc34)Oc3ncn4nc(-c5ccco5)nc4c32)cc1 (configuration not stated),-,-,-,77,-
COc1ccc([N+](=O)[O-])cc1C(=O)Nc1ccc(Cc2ccncc2)cc1,-,-,-,60,54
COC(=O)N1C[C@H](OC)[C@H]2C[C@@H]1c1ccccc1O2,-,.,-,.,.
O=C1CC(N2CCN(c3ccc(S(=O)(=O)N4CCOCC4)cc3)CC2)C(=O)N1Cc1ccccc1 (configuration not stated),-,-,-,56,65
COc1ccc([C@@H]2CC(=O)[C@@H]3CN(S(=O)(=O)c4ccc(C)cc4)[C@H](c4ccccc4)C[C@@H]3N2S(=O)(=O)c2ccccc2)cc1,-,-,-,76.6,-
Cc1ccc(-c2cc(-c3nnc(SCC(=O)N4c5ccccc5Sc5ccc(Cl)cc54)n3N)[nH]n2)cc1,-,.,-,.,.
O=C(Nc1nc(-c2ccncc2)cs1)c1ccc(S(=O)(=O)N2CCOCC2)cc1,-,-,-,-,.
CCOC(=O)N1C(=O)C[C@](Sc2ccc(OC)cc2)(C(=O)N2CCOCC2)[C@H]1c1ccc(OC)cc1,-,.,-,.,.
Cc1cc(Br)ccc1NC(=O)CN(C)C(=O)c1cc([N+](=O)[O-])ccc1N1CCOCC1,-,-,-,64,77
CCCC[C@H]1C2CC(OC(=O)Nc3cc(C)cc(C)c3)C(C2)[C@H]2CCCCN21 (some centres not stated),-,.,-,.,.
CCOC(=O)c1c(NC(C)=O)sc2c(OCC(O)CNC(C)(C)C)c(Br)ccc12 (configuration not stated),-,-,-,-,.
O=[N+]([O-])c1ccc(Cl)c(S(=O)(=O)Nc2ccc(-c3ccc(N4CCCC4)nn3)cc2)c1,-,-,-,66.7,27.4
Cc1cc(C(F)(F)F)nc(SCCN2CCOCC2)c1C#N,-,-,-,-,.
COC(=O)[C@]12C[C@H](CC(=O)N3CCOCC3)C(=O)N(CCc3ccc(OC)c(OC)c3)C1=C[C@H](C1CCCC1)O[C@@H]2C,-,.,-,.,.

# Screening data (PubChem)
